In ChEMBL document CHEMBL4020774, “Anti-influenza activity of monoterpene-containing substituted coumarins” (Bioorg Med Chem Lett, 2017):
Activity calls are given as the source filed them. No cut-off for these calls is given here.

Key:
[1] = Selectivity index, ratio of CC50 for MDCK cells to IC50 for Influenza A virus (A/California/07/09(H1N1)) pdm09 infected in MDCK cells; type: toxicity, cell-based; conditions: dog; read-out: Ratio CC50/IC50
[2] = Antiviral activity against Influenza A virus (A/California/07/09(H1N1)) pdm09 infected in MDCK cells pretreated for 1 hr followed by viral infection incubated for 24 hrs measured after 48 hrs by hemagglutination test; type: functional, cell-based, Influenza A virus (A/California/07/2009(H1N1))
Method in brief: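 MDCK cells preincubated with compound for 1 h at 36°C, each concentration in triplicate, then infected (moi 0.01) for 24 h at 36°C, 5% CO2. Supernatant virus titer was read by hemagglutination after 48 h culture in MDCK cells at 36°C.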

[3] = Cytotoxicity against MDCK cells after 48 hrs by MTT assay; type: cell-based, Canis lupus familiaris; conditions: dog
Method in brief: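 Uninfected MDCK cells were exposed to three-fold compound dilutions in MEM for 48 h at 36°C, 5% CO2, then washed with PBS. MTT ([…] in PBS) was added for 1 h, and formazan was dissolved in DMSO.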

Influenza A virus [4] = test: Antiviral activity against Influenza A virus (A/Puerto Rico/8/34(H1N1)) infected in MDCK cells at 500 uM after 4 to 8 hrs post infection by MTT assay; type: functional, cell-based; conditions: A/Puerto Rico/8/1934(H1N1)
Method in brief: (§1)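 Time-of-addition assay in MDCK cells. Virus was adsorbed at m.o.i. 10 for 1 h at 4°C, unbound virions were washed off with MEM, and cells were incubated for 8 h at 36°C, 5% CO2 (start = 0 h). Compound at 500 µM final in MEM was present during set windows between −2 and 8 hpi, then washed out. Titer after 8 h was read as TCID50 by MTT assay.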

Influenza A virus [5] = test: Antiviral activity against Influenza A virus (A/Puerto Rico/8/34(H1N1)) infected in MDCK cells at 500 uM at 1 to 2 hrs post infection by MTT assay; type: functional, cell-based; conditions: A/Puerto Rico/8/1934(H1N1); method in brief: as §1

Structure (SMILES) | selectivity ratio [1] | IC50 [2] [µM] | CC50 at 48 h [3] [µM] | Activity (Influenza A virus [4]) | Activity (Influenza A virus [5])
CC1(C)[C@@H]2CC=C(COc3ccc4ccc(=O)oc4c3)[C@H]1C2 | 1 | > 10 | 7 |  | 
CC1(C)[C@@H]2CC=C(COc3ccc4c5c(c(=O)oc4c3)CCCC5)[C@H]1C2 | 3 | 149 | 415 |  | 
CC1(C)[C@H]2CC=C(CCOc3ccc4c5c(c(=O)oc4c3)CCC5)[C@@H]1C2 | 41 | 21 | > 857 |  | 
CC(C)=CCC/C(C)=C/COc1ccc2ccc(=O)oc2c1 | 1 | 7 | 7 |  | 
COc1cccc(COc2ccc3c(C)cc(=O)oc3c2)c1 | > 1 | 1010 | > 1120 |  | 
COc1cccc(COc2ccc3ccc(=O)oc3c2)c1 |  | > 1170 | > 1170 |  | 
CC1(C)[C@H]2CC=C(COc3ccc4ccc(=O)oc4c3)[C@@H]1C2 | < 3 | > 101 | 310 |  | 
CC(C)=CCC/C(C)=C/COc1ccc2c3c(c(=O)oc2c1)CCCC3 | 1 | > 85 | 100 |  | 
Cc1cc(=O)oc2cc(OCC3=CC[C@H]4C[C@@H]3C4(C)C)ccc12 | 9 | 4 | 30 |  | 
CC1(C)[C@H]2CC=C(CCOc3ccc4ccc(=O)oc4c3)[C@@H]1C2 | 20 | 0.5 | 10 |  | 
Cc1cc(=O)oc2cc(OCC3=CC[C@@H]4C[C@H]3C4(C)C)ccc12 | 13 | 10 | 130 |  | 
CC(N)C12CC3CC(CC(C3)C1)C2 (stereo unspecified) [RIMANTADINE] | 9 | 41 | 363 |  | 
CC(C)=CCC/C(C)=C/COc1ccc2c(C)cc(=O)oc2c1 | < 3 | > 10 | 28 |  | 
CC1(C)[C@@H]2CC=C(COc3ccc4c5c(c(=O)oc4c3)CCC5)[C@H]1C2 | 4 | 33 | 133 |  | 
CC1(C)[C@H]2CC=C(COc3ccc4c5c(c(=O)oc4c3)CCC5)[C@@H]1C2 | 28 | 36 | 982 | inactive | Active
CC1(C)[C@H]2CC=C(COc3ccc4c5c(c(=O)oc4c3)CCCC5)[C@@H]1C2 | 13 | 64 | 857 |  | 
CC1(C)[C@H]2CC=C(CCOc3ccc4c5c(c(=O)oc4c3)CCCC5)[C@@H]1C2 | 6 | 3 | 18 |  | 
CC(C)=CCC/C(C)=C/COc1ccc2c3c(c(=O)oc2c1)CCC3 |  | > 888 | > 888 |  | 
COc1cccc(COc2ccc3c4c(c(=O)oc3c2)CCCC4)c1 |  | > 982 | > 982 |  | 
